hERG protect – shields human hERG channel from block by proarrhythmic agents | Q12809 | CHO-hERG, FluxOR thallium flux, dofetilide IC70 present | activation (rescue from dofetilide block), less the hit threshold, % at 10 µM | 0.51% of 310,000 active;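 active = activation above the mean of controls blocked by dofetilide plus 5 SD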;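 also: thallium influx through hERG after potassium depolarization seen as dye fluorescence rise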
KCNQ1 inh – human KCNQ1 channel inhibition; P51787; CHO-K1 KCNQ1, FluxOR thallium flux fluorescence; hits give high values; 1.3% of 310,000 active; B-score at 10 µM;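 active = compounds whose thallium flux B-score, printed positive for inhibition, exceeds three library SD while starting fluorescence stays within three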;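 also: channel opened by potassium depolarization with thallium stimulus after 20 min compound exposure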
KCNK3 inh – human KCNK3 channel inhibition, primary screen. O14649. CHO-KCNK3 thallium flux, FluxOR fluorescence; hits give low values. B-score at 10 µM. 0.84% of 340,000 active;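 active = B-score under library mean minus 4 SD, starting fluorescence ratio at most library mean plus 5 SD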;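 also: more negative B-score means stronger inhibition of thallium flux through KCNK3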
KCC2 mod – modulators of human KCC2 chloride dependent transport. Q9H2X9. KCC2 cells, thallium flux FluoZin-2 fluorescence. B-score of Tl+ flux slope (higher = more flux/activation; lower = inhibition) at 10 µM. 2.2% of 190,000 active. AID 1456;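 active = thallium flux slope and its plate-corrected score both differing from the plate sample mean at a set confidence after two filtering rounds, in either direction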;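 also: slope of fluorescence scaled to starting intensity during 10 to 20 s after thallium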
Target sequence (Q9H2X9 whole entry, looked up): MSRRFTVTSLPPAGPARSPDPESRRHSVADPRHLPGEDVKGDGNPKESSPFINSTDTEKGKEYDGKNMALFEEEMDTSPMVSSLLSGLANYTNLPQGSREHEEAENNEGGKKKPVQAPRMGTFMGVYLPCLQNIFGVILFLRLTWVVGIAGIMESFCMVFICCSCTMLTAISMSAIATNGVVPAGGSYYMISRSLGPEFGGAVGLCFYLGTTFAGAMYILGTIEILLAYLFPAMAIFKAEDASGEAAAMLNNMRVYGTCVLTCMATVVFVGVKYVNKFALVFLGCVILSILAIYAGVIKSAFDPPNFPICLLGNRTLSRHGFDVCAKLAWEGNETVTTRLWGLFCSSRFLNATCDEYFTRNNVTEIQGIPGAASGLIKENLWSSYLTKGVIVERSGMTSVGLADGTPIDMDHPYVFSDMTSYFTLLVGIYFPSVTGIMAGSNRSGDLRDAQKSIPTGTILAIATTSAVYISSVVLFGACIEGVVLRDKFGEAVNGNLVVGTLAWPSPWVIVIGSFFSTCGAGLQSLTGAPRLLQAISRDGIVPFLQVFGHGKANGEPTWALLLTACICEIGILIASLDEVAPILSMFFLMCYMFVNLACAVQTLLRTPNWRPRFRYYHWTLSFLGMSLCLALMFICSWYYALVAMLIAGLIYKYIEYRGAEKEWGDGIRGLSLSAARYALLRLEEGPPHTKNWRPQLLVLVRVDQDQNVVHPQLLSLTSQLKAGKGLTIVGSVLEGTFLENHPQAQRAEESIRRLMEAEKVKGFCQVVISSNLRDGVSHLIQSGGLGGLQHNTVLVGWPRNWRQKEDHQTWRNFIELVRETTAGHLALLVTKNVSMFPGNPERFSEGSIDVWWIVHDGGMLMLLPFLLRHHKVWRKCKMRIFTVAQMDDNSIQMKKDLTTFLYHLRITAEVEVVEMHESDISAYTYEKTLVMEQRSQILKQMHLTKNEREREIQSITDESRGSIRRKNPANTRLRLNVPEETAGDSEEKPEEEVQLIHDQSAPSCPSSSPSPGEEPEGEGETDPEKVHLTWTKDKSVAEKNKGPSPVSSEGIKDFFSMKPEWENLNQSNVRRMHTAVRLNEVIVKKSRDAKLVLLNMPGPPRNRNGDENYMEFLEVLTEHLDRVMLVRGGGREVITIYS
KCNQ1 act – human KCNQ1 channel potentiation or activation; CHO-K1 KCNQ1, thallium flux FluxOR fluorescence; hits give high values; B-score at 10 µM; 0.35% of 310,000 active; AID 2648;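 active = fluorescence ratio B-score, a plate-corrected score, at least three library SD, with initial intensity B-score within 5 SD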
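Assay system: stable KCNQ1 CHO-K1 line; medium: assay buffer, equal DMSO in all wells; timing: 90 min dye loading and 20 min compound exposure, both at room temperature; technique: kinetic FluxOR thallium fluorescence, 10-s 1-Hz baseline, 110-s post-stimulus read; read-out basis: B score of baseline-normalized fluorescence ratio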
KCNK9 block – blocks the human KCNK9 two-pore domain potassium channel; HEK293 KCNK9, FluxOR thallium flux fluorescence; hits give low values; B-score at 10 µM; 1.2% of 310,000 active; AID 488922;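 active = ratio B-score over 3 SD below the library mean, with starting fluorescence within 5 SD of its mean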;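 also: negative B-score means less thallium flux so channel inhibition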
KCNQ1 inh valid – reconfirmed blocker of the human KCNQ1 potassium channel. KCNQ1 cell line, FluxOR thallium flux fluorescence. AID 588353. shares compounds with KCNQ1 inh. 93% of 1,600 active. inhibition, % at 10 µM;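 active = primary screen active, with duplicate mean exceeding buffer control mean plus 3 SD of buffer wells, cut at about 28% in these data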;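 also: 0% = buffer control ratio and 100% = XE991 inhibitor control ratio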
CHO KCNQ1 ctr – KCNQ1 inhibitor counter-screen hit in parental CHO cells; shares compounds with KCNQ1 inh; parental CHO-K1, FluxOR thallium flux fluorescence ratio; hits give low values; zero means no signal rise above baseline; fluorescence ratio (Tl flux) at 10 µM; 21% of 1,600 active; AID 588366;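 active = mean of duplicate thallium-flux fluorescence ratios in parental host cells more than 5 SD below the buffer control mean, cut at about 0.38 in these data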;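 also: ratio is peak minus minimum fluorescence divided by baseline fluorescence; actives read low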
KCNQ1 APC inh – confirmation of human KCNQ1 potassium channel inhibitors by electrophysiology; shares compounds with KCNQ1 inh; KCNQ1-CHO cells, automated patch clamp current; calls only at 10 µM; 20% of 490 active; AID 624120;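 active = KCNQ1 current drop exceeding 3 SD of negative control wells, seen in both duplicate runs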;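 also: steady state current during a 2 s step from -80 to +40 mV; negative values mean current inhibition and positive values mean potentiation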
KCNQ2 inh – KCNQ1 inhibitor that also blocks rat KCNQ2 channel. KCNQ2 cells, FluxOR thallium flux fluorescence. 71% of 1,600 active. shares compounds with KCNQ1 inh. inhibition, % at 10 µM. AID 651746;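 active = mean percent inhibition of the KCNQ2 thallium signal more than 5 SD above the buffer-only control wells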;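 also: KCNQ2 expressed in CHO cells; 0% = buffer control wells and 100% = XE-991 inhibitor control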
KCNQ1-KCNE1 inh – KCNQ1 inhibitor that also blocks human KCNQ1/KCNE1 channel; shares compounds with KCNQ1 inh; KCNQ1/KCNE1 cells, FluxOR thallium flux fluorescence; inhibition, % at 10 µM; 77% of 1,600 active;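 active = mean percent inhibition of duplicate wells above the buffer-only control mean plus 3 SD of those controls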;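 also: 0% = buffer only wells and 100% = XE-991 inhibitor control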
KCNK9 block conf – human KCNK9 inhibitor confirmation | shares compounds with KCNK9 block | HEK293 KCNK9 cells, FluxOR thallium flux fluorescence | inhibition, % at 10 µM | 43% of 4,900 active;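 active = thallium signal inhibited by more than 5 SD of the compound-free buffer control wells, on both duplicate plates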;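 also: 0% = assay buffer control wells without compound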
Kir2-1 spec – tests whether KCNK9 modulators also affect mouse Kir2.1; Kir2.1 cells, FluxOR thallium flux fluorescence; inhibition, % at 10 µM; shares compounds with KCNK9 block; 4% of 4,900 active;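 active = thallium signal drop more than 5 SD beyond the mean of the no-compound control wells, seen in both duplicate plates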;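 also: signal is fluorescence rise after thallium addition divided by baseline fluorescence; plate controls were assay buffer only for no effect and full block by chlorpromazine control for full effect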
HEK293 Tl ctr – non-induced cell nonspecific activity of KCNK9 modulators | shares compounds with KCNK9 block | non-induced KCNK9-HEK293, FluxOR thallium flux | inhibition, % at 10 µM | 40% of 4,900 active | AID 492997;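 active = thallium signal drop beyond 5 SD of the untreated control mean, on both duplicate plates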;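 also: plate controls were buffer only IC0 wells for no effect and SID17386958 at its maximal inhibitory level for full effect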
KCNK3 confirm – confirmation of human KCNK3 two-pore domain potassium channel inhibitors; shares compounds with KCNK3 inh; CHO-KCNK3 thallium flux, FluxOR fluorescence; 0% buffer, 100% carvedilol maximal block; ratio percent of control, % at 10 µM; 99% of 2,400 active;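 active = ratio percent of control, averaged over triplicates, above buffer control mean plus 5 SD, cut at about 64% in these data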;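 also: ratio is the fluorescence rise from min to max over baseline after thallium stimulus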
KCNK3 uninduced – counter-screen for KCNK3 inhibitors: effect in non-induced cells; thallium flux ratio (lower = more inhibition) at 10 µM; 40% of 2,400 active; shares compounds with KCNK3 inh; non-induced KCNK3 parental cells, FluxOR thallium flux; hits give low values;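 active = thallium flux ratio, averaged over three wells, more than 5 SD below the buffer control mean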;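 also: host cells are CHO cells without KCNK3 induction; ratio is peak minus trough fluorescence over baseline then normalized to buffer controls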
* hit, by the source's call; i = inactive; x = no result given; + = active, no number. Compounds with a hit are over-represented: about 4.1% of the library has one in this group of screens.

SMILES | hERG protect | KCNQ1 inh | KCNK3 inh | KCC2 mod | KCNQ1 act | KCNK9 block | KCNQ1 inh valid | CHO KCNQ1 ctr | KCNQ1 APC inh | KCNQ2 inh | KCNQ1-KCNE1 inh | KCNK3 confirm | KCNK3 uninduced | others
CC(C)(C)c1cc(C(=O)NCc2cc(F)cc3c2OCOC3)n(Cc2ccccc2)n1 | -11 | 9* | -12* | -0.9 | i | -7.9* | 134* | 0.37* | x | 101%* | 198%* | 135* | 0.13*
Cc1nc(N2CCN(c3ccccc3O)CC2)c2c(-c3ccccc3)csc2n1 | -12 | 18* | -9.9* | x | i | i | 54* | 0.42 | x | 89%* | 88%* | 116* | 0.11*
CCC(=O)NC(=S)NNC(=O)c1ccc([N+](=O)[O-])cc1 | -11 | i | i | -0.023 | i | i | x | x | x | x | x | x | x
CCN1C(c2ccccc2)C(C)C(=O)C(C)C1c1ccccc1 (stereo not drawn) | -11 | 8* | i | 1.1 | i | i | 120* | 0.42 | i | 89%* | 128%* | x | x | KCNK9 block conf=i;Kir2-1 spec=i;HEK293 Tl ctr=i
Oc1ccccc1N1CCN(c2ncnc3scc(-c4ccc(F)cc4)c23)CC1 | -10 | 9* | -9.6* | x | i | i | 121* | 0.37* | x | 63%* | 151%* | 115* | 0.12*
O=C(Nc1cccnc1)c1cc(-c2cccc(Br)c2)nc2ccccc12 | -18 | 15* | -12* | x | i | -9.2* | 148* | 0.31* | x | 130%* | 195%* | 156* | 0.1* | KCNK9 block conf=i;Kir2-1 spec=i;HEK293 Tl ctr=38%*
CC(=O)N(Cc1cc2cc(C)c(C)cc2n2nnnc12)CC1COCCO1 (stereo not drawn) | -12 | i | i | 1.7 | i | i | x | x | x | x | x | x | x
CC(c1cccs1)N(Cc1ccco1)C(=O)Nc1ccc(Cl)c(Cl)c1 (stereo not drawn) | -10 | 19* | -11* | -1.2 | i | -14* | 146* | 0.35* | x | 116%* | + | 122* | 0.13* | KCNK9 block conf=60%*;Kir2-1 spec=i;HEK293 Tl ctr=44%*
Cc1ccc(NC(=S)NCc2ccccc2)cc1S(=O)(=O)N1CCCCC1 | -11 | 6* | -11* | -0.72 | i | i | 108* | 0.52 | i | 62%* | i | 116* | i
O=C(/C=C/c1cccc(Cl)c1)Nc1ncccn1 | -6 | i | i | 1.5 | i | i | x | x | x | x | x | x | x
CC(C)CC(C(=O)Nc1cccc(O)c1)N1C(=O)c2ccccc2C1=O (stereo not drawn) | -2 | i | i | x | i | i | x | x | x | x | x | x | x

Assay outcomes: PubChem, several laboratories
